From the EternaBench riboswitch data come the findings set out here.

The series deals with MS2 coat protein. Kind of series: apparent Kd, MS2 coat protein; higher = weaker binding; RNA-MaP array; theophylline 2 mM where present. The essentials: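 In 100 mM Tris-HCl pH 7.5, 80 mM KCl, 4 mM MgCl2, BSA, DTT, yeast tRNA and Tween-20, SNAP-549-labelled MS2 coat protein was titrated from 0.7 or 1.5 nM, doubling to 3 µM, over designs transcribed by stalled E. coli RNA polymerase on Illumina sequencing-chip clusters. This was done first without ligand, then with ligand held constant. After green signal was normalised to red-channel RNA signal and control-cluster median Fmax, the apparent Kd was taken as the median of filtered per-cluster binding-curve fits.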

[1] abbreviates: designed as: OFF switch for theophylline, no ligand.
Setting [2] is: ligand present: theophylline, designed as: OFF switch for theophylline.
Setting [3] is: designed as: ON switch for theophylline, no ligand.
Where [4] appears, read: ligand present: theophylline, designed as: ON switch for theophylline.

The apparent Kd is the concentration giving half-maximal binding under the conditions of the assay.

“CGGUUUGUGAUGGAUACCAGCAGAGAAAAUGUUUAUCCUGACAUGAGGAUCACCCAUGUGUGCCCUUGGCAGCUGUUGUGGGCUG”: the “apparent Kd” value reads like this: under setting [1], 56.2 nM; under setting [2], 75.3 nM.

“UAUAUAAUAACAGAUACCAGCGUGUUAUAAAACAUGAGGAUCACCCAUGUAGUGAUCAAGCGCCCUUGGCAGCUGGUAUUAUAUA”: the “apparent Kd” value under setting [3] was 72.2 nM and the “apparent Kd” value under setting [4] was 146 nM.

With “CGAAUACUGAGUGAUACCAGUGAAAGAUAACUGUAUACACAUGAGGAUCACCCAUGUACACACCCUUGGCAGCACACUAGAUCGA”, the “apparent Kd” value reads like this: under setting [3], 33.3 nM; under setting [4], 17.4 nM.

On to “UGGGCAUACAUGAGGAUCACCCAUGUAGAUACCAGCACUAGCCUGUGCCCUUGGCAGCUAACCGGGUCGAGAACUUAGUGCUCCU”, for which the “apparent Kd” value by setting is: under setting [1], 11.8 nM; under setting [2], 52.7 nM.

Consider “AUCUGUAUGUUUUCGUGUUUUAUUACAGAUACCAGACUAUACGUUGUCCCUUGGCAGCUGGAUGACAUGAGGAUCACCCAUGUUG”, for which the “apparent Kd” value reads like this: under setting [1], 33.5 nM; under setting [2], 36.6 nM.

“GAGCUGAUGUAGAAAUUUUAUUUAUGAGAUACCAGUACAGAAAUGUACCCUUGGCAGCUCAAUUUUACAUGAGGAUCACCCAUGU”: the “apparent Kd” value by setting is: under setting [1], 12.1 nM; under setting [2], 13.4 nM.

Take “AAUAUAAGUGUAAUUUUAUGUAUCUCUGAUACCAGACCCUCAUGUGUCCCUUGGCAGCAGUAACAUGAGGAUCACCCAUGUAAAA”: the “apparent Kd” value by setting is: under setting [3], 65.4 nM; under setting [4], 310 nM.

As to “CGAGUUCGCUGAUGGGCUACGUCAGGUGAUACCAGCCACUCCCGCGGCCCUUGGCAGCACAUGAGGAUCACCCAUGUAGAGCUUG”, the “apparent Kd” value is 13.6 nM under setting [1] and 238 nM under setting [2].

In the case of “GCGAUACGUACUGAUACCAGAGACAUGAGGAUCACCCAUGUCCCAUGAUCAUACCUCAGACUCCCUUGGCAGCAGGAUAAGUGAG”, the “apparent Kd” value is 11.2 nM under setting [1] and 18.3 nM under setting [2].

Regarding “CCGCCCACGAAUGAUACCAGCUAAAAUCAUGUACCAGACACAUGAGGAUCACCCAUGUAAAGCCCUUGGCAGCGUACGCCACCCG”, the “apparent Kd” value by setting is: under setting [1], 23.5 nM; under setting [2], 26.4 nM.

As for “ACAUGAAGAACAGCGGUGGGCGCGCUCGAUACCAGUACUUUAAAAUACCCUUGGCAGCGACAUGAGGAUCACCCAUGUGAGAUGA”, the “apparent Kd” value is, setting by setting: under setting [1], 15.3 nM; under setting [2], 28.6 nM.

Turning to “ACGCUGAUUGAUUACAAUCAGCGAAAAGAUACCAGUGGGUAAUCCCACCCUUGGCAGCUUAAACAUGAGGAUCACCCAUGUGGUA”, the “apparent Kd” value by setting is: under setting [3], 74.5 nM; under setting [4], 123 nM.

For “ACGACAUGAGGAUCACCCAUGUAAGGUGAUACCAGACGAAGUAAUGUCCCUUGGCAGCACAAGCAUAGUUGCGAUUAUUGUACGA”, the “apparent Kd” value by setting is: under setting [3], 438 nM; under setting [4], 158 nM.

Take “AGACAUGAGGAUCACCCAUGUAGCACGGAUACCAGAUCCAGAUGUAUCCCUUGGCAGCUGUGGUACAGCGUUGCAACGCUCCUAG”: the “apparent Kd” value runs as follows: under setting [1], 20.7 nM; under setting [2], 28.1 nM.
